Assay results taken from the EternaBench riboswitch data.

Tested on: MS2 coat protein
Assay: apparent Kd, MS2 coat protein; higher = weaker binding; RNA-MaP array; FMN 200 µM where present
How it was run: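 Stalled E. coli RNA polymerase produced the designs on Illumina sequencing-chip clusters. SNAP-549-labelled MS2 coat protein was added from 0.7 or 1.5 nM, doubling to 3 µM, without and then with constant ligand, in 100 mM Tris-HCl pH 7.5, 80 mM KCl, 4 mM MgCl2, BSA, DTT, yeast tRNA and Tween-20. The apparent Kd is the median of filtered per-cluster fits of green signal normalised to red-channel RNA signal and control-cluster median Fmax.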

[1] = designed as: OFF switch for flavin mononucleotide, no ligand
[2] = ligand present: flavin mononucleotide, designed as: OFF switch for flavin mononucleotide
[3] = designed as: ON switch for flavin mononucleotide, no ligand
[4] = ligand present: flavin mononucleotide, designed as: ON switch for flavin mononucleotide

Row | Sequence | apparent Kd [1] [nM] | apparent Kd [2] [nM] | apparent Kd [3] [nM] | apparent Kd [4] [nM]
1 | AUCCUGCGAGGAUAUACAUAGUGACGUCUGUUUGGUCUCAAACAUGAGGAUCACCCAUGUAGAAGGUGCGUCAC | 66.3 | 66.5 |  | 
2 | UACUCAUGUGAGAAGGGACGUAUCUCCAUGAGGGUAGGGCUAUUAGAGAAGUCAGGAUAUCACAUGAGGAUCACCCAUGUGACG | 6.92 | 7.02 |  | 
3 | GCGUUGUUGUAGAAGGUACAUGAAUACUUUUAAUACCUCAAGUAACAUGAGGAUCACCCAUGUAGUAAGGAUAUACAUGAACGC |  |  | 35.4 | 30.2
4 | UCGGCGCGAGGAUAUGCGGUUUGUGCUUUGGGCCCUCGCGUACAUGAGGAUCACCCAUGUAGAAGGCGCGCCGC | 192 | 212 |  | 
5 | GCACUGGAUGUAGGAUAUCAGGACGAUAAGUCCUGAGAAGGACAUGAGGAUCACCCAUGUGAUUACACCAGUGCAAAUAAUAUA | 5.78 | 7.06 |  | 
6 | GUGGCUAGUGCAGGAUAUUGGCGCGUGUAGUGUCGAGAAGGGCACAUGAGGAUCACCCAUGUGAUCAAUCACUGCUAAGGUCGC | 6.98 | 7.69 |  | 
7 | UCCUGGCGAGGAUAUACAAUGUUUUUCGCGUGUUGUUGGGAACAUGAGGAUCACCCAUGUAGAAGGUGCUACUG | 409 | 286 |  | 
8 | GGAGCUCCCAUUAACAUGAGGAUCACCCAUGUCAAAAGACAUGAGGAUAUGGUACCUAAUUGGUACCAGAAGGCAUGGAGCUCC |  |  | 1180 | 107
9 | GGUACUCAAAGAGUACCAAUACGAACAUGAGGAUCACCCAUGUAGGAUAUGCUACUCACAGAGUAGCAGAAGGACAUGUGCCUA | 20.8 | 136 |  | 
10 | AGUUUACAUGAGGAUCACCCAUGUGAGGAUAUGGAAUCGCUGGCCGUAGCCAGUGGUUCCAGAAGGCGCGUGAU | 99 | 187 |  | 
11 | AAGUCUGGACGAGGAUAUCAGUUGUAUCUGGCGUCAACAUGAGGAUCACCCAUGUUGCUAUAGGGUGAGAAGGCGUUUGGGCAA |  |  | 92.6 | 22.8
12 | GUCAGACGAGGAUAUAGAUUUAAGUACAUGAGGAUCACCCAUGUACAUAUGUAUUUAGAUUUAGAAGGCGUCUGAC | 28.2 | 31.6 |  | 
13 | CGCAAACAUGAGGAUCACCCAUGUCAAUGUGAUCAAGGAUAUGGGUUCCUAAACGGAACACCAGAAGGUGAGUAGA |  |  | 85.2 | 23.8
14 | UAAUAAAACGAUCGGCGAUCCAUACAUGAGGAUCACCCAUGUAGAAGGCACUCUACAAAGUAGAGUGAGGAUAUACGAGAUCGA | 7.85 | 105 |  | 
15 | ACUAGAUGAGGAUAUGCAUAUUUUCGUGUUCUUCUAGGUUAACAUGAGGAUCACCCAUGUAGAAGGCGUCUAUU | 20.6 | 38 |  | 
16 | UCAUGAUAUGUAGGAUAUCACUUUAAUUGAUUAAUAUAUGAAUAUAGAAUUUGAGAAGGACAUUUACAUGAGGAUCACCCAUGU | 12.9 | 9.67 |  | 
17 | GUUUCCAGAGGAUAUGCGAGGGUGUACCUCUAACAGCUCAAACAUGAGGAUCACCCAUGUAGAAGGCUGAUCAU | 19.8 | 18.2 |  | 
18 | GUGCGGUAGGAGAAGGACAGAGGCUUCAUUACAUACAUGAGGAUCACCCAUGUAGGAUAUCCUACCUCACGCGGCCUCCUCCUG | 8.48 | 31.8 |  | 
19 | CUUGUUUAUGUGAGGAUAUACUGUUAGUAAUGUUUGUAGAAGGUACAUGAGGAUCACCCAUGUUUAUUUAUAUU | 19.2 | 18 |  | 
20 | CAGCUGAAUGUGAGGAUAUUACGAGCUUCGGCUCGUGAGAAGGCACAUGAGGAUCACCCAUGUCUCAACAGCUG | 38.5 | 540 |  | 
21 | GAAAAGUAAGGAUAUGCACACAGUGAGGAAACUCACUGUGUGCAGAAGGUACAUGAGGAUCACCCAUGUUUCUC | 38.1 | 187 |  | 
22 | GCGUCUUAGUAGAAGGGACAUCGGCUGGUAAGCAUCAUCUCCUUCUCACAUGAGGAUCACCCAUGUCAGGAUAUACUAAGAUGC | 11.5 | 43.1 |  | 
23 | UUCAGCUCGUCAGGAUAUACGUCACUGCUUCGGCAGUGUGGUAAGAUCACAUGAGGAUCACCCAUGUAGAAGGGACGAGCUGAU | 11.9 | 274 |  | 
